Screening results (PubChem BioAssay)
In the library only some 2.1% were active in any assay of this set; here they are far more common.
VIM-2 inh = inhibitors of Pseudomonas aeruginosa VIM-2 metallo-beta-lactamase; purified VIM-2, nitrocefin hydrolysis, epi-absorbance fluorescence; inhibition, % at 5.6 µM; 290,000 tested, 0.89% active; AID 1527;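 active = inhibition above the mean of all tested compounds plus 3 SD, cutoff set per screening run, cut at about 7.5% in these data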;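 also: red hydrolysis product quenches plate fluorescence so inhibitors raise well fluorescence; 0% = enzyme with DMSO and 100% = DMSO without enzyme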
TRPML3 ag = agonists of human TRPML3 channel; Q8TDD5; activation, % at 3 µM; 220,000 tested, 0.29% active; HEK293 TRPML3-YFP, Fluo-8 calcium fluorescence; 100% = the carbachol control signal;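 active = activation above its plate's cutoff, the mean activation of the plate's test wells plus 3 SD, cut at about 12% in these data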;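 also: 0% = DMSO only wells and 100% = carbachol wells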
Target sequence (Q8TDD5 whole entry, looked up): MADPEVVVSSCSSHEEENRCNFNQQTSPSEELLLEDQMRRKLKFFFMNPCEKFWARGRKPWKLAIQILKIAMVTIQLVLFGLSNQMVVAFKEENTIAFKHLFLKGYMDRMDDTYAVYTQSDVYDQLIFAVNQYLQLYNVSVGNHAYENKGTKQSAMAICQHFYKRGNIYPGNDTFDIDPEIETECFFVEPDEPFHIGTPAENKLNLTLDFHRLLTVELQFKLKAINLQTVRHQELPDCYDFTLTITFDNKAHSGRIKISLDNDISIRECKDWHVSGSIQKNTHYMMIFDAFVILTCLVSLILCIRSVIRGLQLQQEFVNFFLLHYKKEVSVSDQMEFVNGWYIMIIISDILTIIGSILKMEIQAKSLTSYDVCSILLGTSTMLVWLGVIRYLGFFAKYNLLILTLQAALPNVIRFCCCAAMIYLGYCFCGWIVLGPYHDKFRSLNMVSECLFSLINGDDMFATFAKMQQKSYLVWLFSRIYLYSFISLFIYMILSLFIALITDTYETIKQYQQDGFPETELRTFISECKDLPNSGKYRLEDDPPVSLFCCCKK
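Material: TRPML3-YFP stable HEK293 cells | Dosing: One concentration, 3 µM nominal, 0.3% DMSO | Timing: 125 s total fluorescence read per well | Technique: Fluo-8 calcium dye fluorescence, ex 470-495, em 515-575 nm | Measure: Percent activation from peak-to-basal fluorescence ratio, scaled between DMSO and carbachol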
TRPN1 ag = activates the zebrafish TRPN1 channel; HEK293 zebrafish TRPN1-YFP, Fluo-8 calcium fluorescence; 100% = response to 87 µM carbachol; activation, % at 3 µM; 220,000 tested, 0.18% active;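 active = activation above its plate's cutoff, the mean activation of test wells on that plate plus 3 SD, cut at about 19% in these data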;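 also: 0% = DMSO alone and 100% = 87 µM carbachol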
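Control set: carbachol 87 µM as high control, DMSO as low control; system: HEK293 stable line with zebrafish TRPN1-YFP; read-out: % activation versus carbachol response; detection: intracellular calcium fluorescence with Fluo-8; doses: single test compound dose, 3 µM nominal, 0.3% DMSO; schedule: dye 1 h 37 °C plus 30 min RT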
CRFBP-R2 block = antagonists of CRF-binding protein/CRF-R2 receptor complex. 350,000 tested, 0.59% active. HEK293 CRF-R2/CRF-BP, CRF-induced calcium fluorescence. AID 588475. inhibition, % at 11.8 µM;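 active = inhibition of the ligand-induced calcium signal above about 50% at the single tested concentration, limit read from the data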
CRFBP-R2 agonist = agonists of human CRF-binding protein/CRF-R2 receptor complex; HEK293 CRF-R2/CRF-BP, calcium dye fluorescence (FLIPR); percent of saturating CRF peptide response; activation, % at 13.2 µM; 350,000 tested, 0.46% active; AID 588473;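 active = activation of at least 50%, plus an integration ratio under a set limit after plate pattern correction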;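 also: plate controls were neutral control wells without compound for no effect and CRF at EC100 for full effect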
IMP-1 inh = blocks Pseudomonas aeruginosa IMP-1 metallo-beta-lactamase; purified IMP-1, nitrocefin hydrolysis, epi-absorbance fluorescence; inhibition, % at 5.6 µM; 290,000 tested, 0.45% active;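 active = inhibition above the mean plus 3 SD of all compounds in the same screening run, cut at about 4.5% in these data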;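 also: 0% = IMP-1 with DMSO and 100% = DMSO wells lacking enzyme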
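System: purified recombinant IMP-1 beta-lactamase. Medium: Zinc- and detergent-supplemented HEPES buffer, pH 7.1. Compound: one 5.6 µM dose […]. Schedule: 15 min preincubation plus 25 min reaction at 25 °C. Technique: Epi-absorbance fluorescence, 480 nm excitation, 530 nm emission.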
TRPN1 counter = counter-screen for TRPML3 agonists: agonists of zebrafish TRPN1 channel | activation, % at 3 µM | AID 1525 | shares compounds with TRPML3 ag | 310 tested, 10% active | HEK293 zebrafish TRPN1-YFP, Fluo-8 calcium fluorescence; scaled: carbachol wells 100%, DMSO wells 0%;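 active = mean activation over replicates above a set limit taken from the earlier TRPN1 channel primary screen, cut at about 19% in these data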;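 also: 100% = carbachol and 0% = 0.3% DMSO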
TRPML3 ag conf = confirmation of human TRPML3 channel agonists; shares compounds with TRPML3 ag; HEK293 TRPML3-YFP, Fluo-8 calcium fluorescence; 100% set by carbachol, 0% by DMSO; activation, % at 3 µM; 310 tested, 80% active; AID 1526;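 active = activation above a set limit derived from the earlier primary screen, cut at about 12% in these data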
* hit, by the source's call; x = not tested or not shown.

SMILES	VIM-2 inh	TRPML3 ag	TRPN1 ag	CRFBP-R2 block	CRFBP-R2 agonist	IMP-1 inh	TRPN1 counter	TRPML3 ag conf
CC12CCC(=O)N1C(C(=O)NCc1ccccc1Cl)CS2 (stereo not drawn)	x	x	x	-4.3	2.4	x	x	x
O=C(Nc1ccn(-c2ccccc2)n1)c1ccc(S(=O)(=O)N2CCCCCC2)cc1	-3.1	53.4*	3.4	-9.8	1.8	-4.4	6.1	60.6*
CCOc1cc(N2CCOCC2)c(OCC)cc1NC(=O)c1c(C)noc1C	x	x	x	12.6	-0.5	x	x	x
COc1cc(S(=O)(=O)N2CCCCCC2)ccc1Cl	2.0	44.0*	-1.6	-10.9	1.8	-0.6	-1.0	61.5*
CCN1C[C@@H]2[C@@H]3C(=O)N(C)C(=O)[C@@H]3[C@](Cc3ccccc3)(C(=O)OC)N2C1=NCc1ccccc1	x	x	x	2.6	-0.4	x	x	x
CC(CCc1ccccc1)NC(=O)CCNC(=O)Cn1ccc2ccccc2c1=O (stereo not drawn)	0.5	-0.5	1.0	7.1	-2.7	-2.4	x	x
O=S(=O)(c1cnc(Cl)c(Br)c1)N1CCc2ccccc21	-1.1	14.2*	-2.5	22.3	-0.1	-4.6	-1.7	50.0*
O=C(c1ccc([N+](=O)[O-])cc1)N(Cc1ccc(Cl)cc1Cl)N1C(=O)CCCC1=O	-3.2	15.5*	2.0	-102.8	53.0*	-2.1	1.9	24.6*
CC12CCC(C(=O)N(CSC(=S)N/N=C\c3ccccc3)C1=O)C2(C)C (stereo not drawn)	-2.0	43.3*	0.4	5.7	-2.2	-4.9	-0.5	1.7
CCn1c(-c2ccco2)n[nH]c1=S	4.1	-0.1	0.8	2.9	-3.2	-1.3	x	x
CC(=O)Nc1ccc2ccccc2c1	-2.7	0.3	2.1	19.3	2.7	-1.1	x	x
COc1ccccc1NC(=O)CON=C(N)CC(=O)NC1CCCCC1	x	x	x	-16.7	10.0	x	x	x
CCOC(=O)CN1C(=O)NC(C)(c2ccc(OC(F)F)cc2)C1=O (stereo not drawn)	1.2	0.3	-0.3	-0.8	-0.1	-2.6	x	x
CCOc1c(S(=O)(=O)N2CCCC2)ccc(Cl)c1Cl	-0.5	19.5*	0.0	-2.4	0.7	-2.0	-0.3	41.1*
COc1ccc(CCNC(=O)c2cccc(C(=O)NCCc3ccc(OC)cc3)n2)cc1	x	x	x	26.5	-0.8	x	x	x
O=C1c2cccnc2-c2ncccc21	-0.4	0.7	0.9	11.2	-2.4	-3.5	x	x
N=C1SCC(=O)N1c1ncc(Cc2cccc(Cl)c2)s1	-6.7	45.1*	4.4	15.7	-0.2	-5.3	5.5	25.8*
CC(C)CC(C(=O)NC(C)(C)C)N(Cc1cccs1)C(=O)c1snc(C(N)=O)c1N (stereo not drawn)	-1.1	0.9	-0.1	-11.1	-0.4	-2.6	x	x
O=C(CSCc1ccccc1Br)NNC(=S)NCc1ccco1	-4.8	x	x	77.2*	-1.4	-2.1	x	x
CCC(Oc1cc(Cl)ccc1Cl)C(=O)NN1C(=O)C2C3CCC(C3=C(C)C)C2C1=O (stereo not drawn)	-1.1	33.6*	0.4	-33.0	1.7	-1.6	2.3	73.0*
O=S(=O)(Cc1cc(Cl)nc(-c2ccccc2)n1)c1ccccc1	-1.6	19.3*	-0.7	1.6	-1.0	-2.4	-1.5	35.3*
CC(C)NC(=O)c1nn2c(C(F)(F)F)cc(-c3ccco3)nc2c1Cl	-1.1	0.1	-0.7	-15.6	0.4	-2.6	x	x
COc1ccc(S(=O)(=O)N2CC(C)N(C(=O)N(C)C)C2C)cc1 (stereo not drawn)	-0.8	x	x	0.8	0.7	-3.8	x	x
Nc1nnnn1-c1cccc([N+](=O)[O-])c1	x	x	x	17.2	-0.9	x	x	x
CCNc1nc(NC(C)CC)nc(Oc2ccc(OCC)nn2)n1 (stereo not drawn)	-1.6	0.6	1.4	-2.6	-0.9	-0.7	x	x
SMILES	VIM-2 inh	TRPML3 ag	TRPN1 ag	CRFBP-R2 block	CRFBP-R2 agonist	IMP-1 inh	TRPN1 counter	TRPML3 ag conf
COc1ccccc1C(=O)COC(=O)CSC(C)C(=O)Nc1cc(C)on1 (stereo not drawn)	x	x	x	0.1	0.6	x	x	x
O=S(=O)(NC1CCCCCC1)c1cccc2cccnc12	-2.6	33.5*	-0.7	0.9	0.1	-2.4	0.3	56.4*
O=S(=O)(c1ccc2ccccc2c1)N1CCCCC1	-3.4	15.9*	0.5	-18.1	1.1	0.1	0.4	12.3*
COc1ccccc1N(C)S(=O)(=O)c1ccc(Cl)c(C(=O)OCc2c(C)noc2C)c1	-2.3	40.7*	1.1	29.0	20.0	-1.0	0.4	39.2*
O=C(COc1ccccc1C(=O)O)Nc1nc2ccc([N+](=O)[O-])cc2s1	-2.3	14.2*	17.4	13.5	33.4	-1.3	21.9*	7.5
Cc1ccc(Cc2cnc(N3C(=N)SC(C)C3=O)s2)cc1 (stereo not drawn)	-2.5	0.8	1.3	5.0	-0.7	-1.4	x	x
COc1ccc(N2CCN(S(=O)(=O)c3c(C(=O)N4CCOCC4)c(C)n(C)c3C)CC2)cc1	-4.3	x	x	-5.0	1.4	-5.5	x	x
CC12CCC(C(=O)N(CSC(=S)N/N=C\c3ccccc3Cl)C1=O)C2(C)C (stereo not drawn)	-2.0	38.4*	-0.6	0.1	2.5	-9.7	-1.1	-0.2
CN(c1ccccc1)S(=O)(=O)c1cccc(Cl)c1Cl	-2.2	52.6*	-1.7	36.2	-3.7	-3.0	-3.6	40.5*
CC1Oc2ccccc2N(CC(=O)NC2CCCCC2)C1=O (stereo not drawn)	-2.7	x	x	12.5	-1.3	-3.6	x	x
CN(C1CCCCC1)S(=O)(=O)c1cccc(C#N)c1	-1.7	63.1*	0.3	-4.0	-2.3	-2.3	0.0	44.0*
O=[N+]([O-])c1ccccc1C=NNC(=S)NN=Cc1ccccc1[N+](=O)[O-]	x	x	x	56.9*	-2.2	x	x	x
Cc1ccc(-n2c(O)c(/C=C3/C(c4ccccc4)=Nc4ccccc43)c(=O)[nH]c2=O)cc1	1.5	1.7	0.6	-123.6	21.2	-2.1	x	x
CCOc1ccc2nc(/N=C/c3nc(-c4ccc(Br)cc4)oc3O)sc2c1	-1.5	0.0	-0.2	-116.0	146.7*	-5.0	x	x
CC(=O)NCc1cc(-c2nn(C)c(=O)c3ccccc23)ccc1C	1.7	-0.1	0.8	6.7	1.1	-4.6	x	x
CCOC(=O)c1c(CSc2ccc(C)cc2)oc2ccc(O)cc12	-3.3	29.9*	-2.7	-0.5	-3.1	-3.7	-1.2	46.1*
O=S(=O)(c1ccc2ccccc2c1)N1CCCCCC1	-2.6	80.5*	-1.7	-18.6	-1.7	-1.9	0.1	62.4*
O=C1NCC(c2ccccc2)C1C(=O)N/N=C/c1ccc(Cl)s1 (stereo not drawn)	-3.1	15.2*	2.5	-44.0	31.8	-1.5	20.4*	20.2*
